From article PMC12306972 (Analytical and bioanalytical chemistry, 2023)

Molecular target: EcCATI (type I chloramphenicol acetyltransferase) (Escherichia coli, UniProt P62577)
Assay: Direct ESI-MS
Type: binding
Details: for Cooperativity factor α: second ligand of the same type binding to EcCATI:1Ligand; for Cooperativity factor β: third ligand of the same type binding to EcCATI:2Ligands
Procedure, shortened: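 Recombinant E. coli type I CAT (Rosetta2 BL21 DE3; heat step, anion-exchange, gel filtration) desalted into 200 mM ammonium acetate pH ~7.0 and mixed with ligand freshly prepared in the same buffer. Trimer at ~10 μM final, with the protein:ligand ratio varied by ligand. Nano-ESI on a Q-TWIMS-TOF under native-preserving settings. Bound/free abundance ratios were fitted to a stepwise three-site model giving intrinsic Kd, α and β. Values are mean ± SD.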

Sequence of EcCATI (type I chloramphenicol acetyltransferase) (P62577 whole entry, looked up): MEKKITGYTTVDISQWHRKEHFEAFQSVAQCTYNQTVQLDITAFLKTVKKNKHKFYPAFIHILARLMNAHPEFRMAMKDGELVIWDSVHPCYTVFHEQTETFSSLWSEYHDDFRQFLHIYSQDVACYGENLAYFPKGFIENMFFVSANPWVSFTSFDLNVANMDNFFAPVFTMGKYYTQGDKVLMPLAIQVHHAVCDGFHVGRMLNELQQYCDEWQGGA

Row | Compound | Cooperativity factor α | Cooperativity factor β
1 | O=C(N[C@H](CO)[C@H](O)c1ccc([N+](=O)[O-])cc1)C(Cl)Cl [Chl, chloramphenicol] | 0.5 | 0.2
2 | CCSCCNC(=O)CCNC(=O)[C@H](O)C(C)(C)COP(=O)(O)OP(=O)(O)OC[C@H]1O[C@@H](n2cnc3c(N)ncnc32)[C@H](O)[C@@H]1OP(=O)(O)O [S-Et-CoA, S-ethyl-CoA] | 0.8 | 0.5
